Read-outs that look alike come from different tables or passages of the source. Blank lines part the entries; values can stand above or below the compound they belong to.
Key:
[1] = test system: human microvascular endothelial cells; assay: Intracellular ADMA in human endothelial cells; type: cell-based; settings: 20 μM, 24 hours
Method in brief: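 HMEC-1 microvascular endothelial cells in serum-free DMEM got test compound (20 μM final), a known DDAH1 inhibitor as control, or DMSO vehicle for 3 h. Medium was then switched to DMEM with 10% FBS, 4mM HEPES and penicillin/streptomycin (pH 7.6), 37°C/5% CO2, until 24 h. Cells were washed and lysed; protein measured by Coomassie; intracellular ADMA by ELISA. Duplicate experiments; unpaired t-test versus vehicle.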

rhDDAH1 [2] = target: T1, rhDDAH1 (Homo sapiens, UniProt O94760); assay: Reversibility study by inhibitor dilution; type: biochemical; settings: DDAH 30 μM pre-incubated with inhibitor, serially diluted
Method in brief: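 DDAH (30 μM, 100-fold above the enzymatic assay concentration) was pre-incubated with test compound at three concentrations, then diluted. Recovery of enzymatic activity was read by fluorometric DDAH assay, with a known DDAH1 inhibitor as control.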

[3] = test system: human saphenous vein segments; assay: NOx release from human saphenous vein segments; settings: 24 hours; in the presence or absence of A23187 (0.5 μM); omeprazole 3–100 μM, L-257 100 μM
Method in brief: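 Saphenous vein segments harvested during CABG surgery were rinsed in lactated Ringer's solution, cut into 0.5 cm pieces and held in endothelial cell medium. They were kept basal or stimulated with A23187 (0.5 μM) for 24 hours with test compound, a reference DDAH1 inhibitor or vehicle. Griess reaction measured total nitrite (NOx) in the conditioned medium. Duplicate experiments, mean ± SEM, one-way ANOVA with Bonferroni post-test versus vehicle.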

DDAH = DDAH (Homo sapiens, UniProt O94760); assay: High throughput screen for DDAH inhibitors; type: biochemical; settings: primary hits of the screen of about 130,000 small molecules
Method in brief: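 Purified recombinant human DDAH1 was used in a DDAH activity assay to screen a library of about 130,000 small molecules. Activity was monitored by colorimetric and fluorometric assays. Hits were compounds inhibiting DDAH by more than 30%. Primary hits were then validated with orthogonal colorimetric and fluorimetric activity assays.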

[4] = target: recombinant human DDAH1 (rhDDAH1) (Homo sapiens, UniProt O94760); assay: Colorimetric microplate DDAH activity assay; type: biochemical
[5] = test system: primary human microvascular endothelial cells (HMVECs); assay: Intracellular NOx in endothelial cells; type: cell-based; settings: 24 hours; lysates, normalized to total protein
Method in brief: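 Primary HMVECs were exposed to vehicle or various concentrations of test compound for 24 h, with a selective DDAH1 inhibitor as control. Total nitrite (NOx) in cell lysates was measured by Griess reaction and normalized to total protein. Values come from duplicate experiments.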

mouse thoracic aorta = assay: Vascular reactivity of isolated mouse thoracic aorta ex vivo; settings: aorta exposed for 24 hours
rhDDAH1 [6] = target: T1, rhDDAH1; assay: Surface plasmon resonance enzyme-drug binding study; settings: 12.5–100 μM; rhDDAH1 amine coupled to CM5 chip; pH 6.5
Method in brief: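 rhDDAH1 was purified with HEPES elution (10mM HEPES in PBS) to avoid competing amines, then amine-coupled to a CM5 chip. Test compound from a DMSO stock, or DMSO vehicle, was diluted in 100mM Na2HPO4, pH 6.5. It was passed over the chip at 4 concentrations (serial dilution, 12.5–100 μM). Binding was followed in real time as sensorgram peaks, in duplicate experiments.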

HMVECs [7] = assay: Western blot of DDAH1 and DDAH2 expression in HMVECs; type: cell-based, human; settings: 3–100 μM for 24 hours
HMVECs [8] = assay: Western blot of eNOS and phospho-eNOS in HMVECs; type: cell-based, human; settings: HMVEC lysate, normalized to β-actin
Method in brief: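 Endothelial cell lysates (20 μg) from cells exposed to test compound or vehicle were analysed by Western blot for total eNOS and phospho-eNOS. VEGF (50 ng/mL) served as positive control for eNOS phosphorylation. Bands were normalized to β-actin.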

[9] = single oral dose of 30 mg, cited from earlier work
[10] = Serum ADMA levels in mice in vivo; design: species or system mouse; settings: C57BL/6J mice; 30 mg/kg/day subcutaneous; 5-week study period
[11] = IC50, 8 point concentration range 0.78–100 μM, Mean ± SEM, triplicate

T1 sequence (O94760 whole entry): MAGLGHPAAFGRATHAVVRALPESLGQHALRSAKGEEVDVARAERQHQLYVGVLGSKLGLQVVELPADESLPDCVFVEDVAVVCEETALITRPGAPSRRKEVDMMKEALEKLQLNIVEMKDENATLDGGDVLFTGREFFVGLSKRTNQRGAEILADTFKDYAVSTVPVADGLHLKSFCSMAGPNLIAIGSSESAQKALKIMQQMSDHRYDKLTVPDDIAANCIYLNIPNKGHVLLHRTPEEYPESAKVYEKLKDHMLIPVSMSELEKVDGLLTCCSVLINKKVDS
Chain of DDAH (O94760 whole entry): as above
Chain of recombinant human DDAH1 (rhDDAH1) (O94760 whole entry): as above

reversibility of inhibition of DDAH enzymatic activity upon dilution (rhDDAH1 [2]): complete reversibility upon dilution
SMILES: COCCNC(N)=NCCC[C@H](N)C(=O)O [L-257]
effect on intracellular ADMA ([1]; control DDAH inhibitor): increased ADMA
NOx released from isolated human saphenous veins [3]: significantly inhibited

inhibition of DDAH in high throughput screen (DDAH): more than 30%
SMILES: COc1ccnc(C[S+]([O-])c2nc3ccc(OC(F)F)cc3[nH]2)c1OC (stereo not shown) [Pantoprazole, pantoprazole]

SMILES: COc1ccc2[nH]c([S+]([O-])Cc3ncc(C)c(OC)c3C)nc2c1 (stereo not shown) [Omeprazole, omeprazole]
IC50 [4, 11]: 58 ± 5 µM
IC50 ([4]; IC50, IC50 value used to set the concentrations of the reversibility study): ~60 µM
levels of nitrogen oxides (NOx) in cultured endothelial cells [5]: dose-dependently reduced
contraction to phenylephrine (PE) (mouse thoracic aorta): enhanced the contraction to phenylephrine
endothelium independent vasorelaxation to sodium nitroprusside (mouse thoracic aorta): did not effect
relaxation to acetylcholine (ACh) (mouse thoracic aorta): blunted the relaxation to acetylcholine
inhibition of DDAH in high throughput screen (DDAH): more than 30%
binding to DDAH (SPR sensorgram) (rhDDAH1 [6]): direct interaction between the PPI and DDAH
protein expression of DDAH1 and DDAH2 (HMVECs [7]): neither regulated the expression of DDAH1 nor that of DDAH2
reversibility of inhibition of DDAH enzymatic activity upon dilution (rhDDAH1 [2]): rapid and almost complete reversibility
NOx released from isolated human saphenous veins [3]: significantly inhibited
expression of total eNOS and active eNOS (phospho-eNOS) (HMVECs [8]): downregulated

inhibition of DDAH in high throughput screen (DDAH): more than 30%
SMILES: Cc1c(OCC(F)(F)F)ccnc1C[S+]([O-])c1nc2ccccc2[nH]1 (stereo not shown) [Lansoprazole, lansoprazole]
increase of intracellular ADMA compared to vehicle control [1]: ~ 30%
Cmax ([9]; read-out: maximum plasma concentration (Cmax)): 2 to 6 µM
time to maximum plasma concentration [9]: ≤ 3 h
increase of serum ADMA compared to vehicle control [10]: about 20%

IC50 [4]: 61 ± 1.5 µM
inhibition of DDAH in high throughput screen (DDAH): more than 30%
SMILES: COc1ccc2[nH]c([S+]([O-])Cc3ncc(C)c(OC)c3C)nc2n1 (stereo not shown) [Tenatoprazole, tenatoprazole]

SMILES: COc1ccc2nc([S@@+]([O-])Cc3ncc(C)c(OC)c3C)[nH]c2c1 [Esomeprazole, esomeprazole]
increase of intracellular ADMA compared to vehicle control [1]: ~ 30%
IC50 [4, 11]: 52 ± 5 µM

— PMC3838201 (Circulation, 2013)
